# Laboratory results taken from ChEMBL document CHEMBL4725283, “Selective Peptidomimetic Inhibitors of NTMT1/2: Rational Design, Synthesis, Characterization, and Crystallographic Studies” (J Med Chem, 2020).
# The source made the active and inactive calls. The calls are words filed in the database; no cut-off is given here. Where a SMILES comes first, the peptide text is derived from it. [ ]: non-standard residue; d: D form. The star is where a group is joined. ξ: configuration not given here. ξαMeP = CC1(C(=O)O)CCCN1; X1 = O=C(Cc1ccc(O)cc1)*; PhAc = O=C(Cc1ccccc1)*; Bz = O=C(c1ccccc1)*
# Tests used:
# [1] = biological target: T1, N-terminal Xaa-Pro-Lys N-methyltransferase 1 (Homo sapiens, UniProt Q9BV86); experiment: (§1) Inhibition of recombinant human full-length His6-tagged NTMT1 (1 to 222 residues) expressed in Escherichia coli BL21-CodonPlus(DE3)-RIL competent cells pre-incubated for 10 mins in presence of SAM and SAHH before RCC1-6 addition and measured after 15 mins by fluorescence based SAHH-coupled assay
# T1 sequence (Q9BV86 whole entry): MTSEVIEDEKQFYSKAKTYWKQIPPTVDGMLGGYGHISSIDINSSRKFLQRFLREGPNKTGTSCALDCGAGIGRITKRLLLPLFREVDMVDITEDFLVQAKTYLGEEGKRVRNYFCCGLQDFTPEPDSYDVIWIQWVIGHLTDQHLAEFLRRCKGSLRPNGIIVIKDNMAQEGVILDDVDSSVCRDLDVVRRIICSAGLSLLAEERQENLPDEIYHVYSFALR
# Procedure, shortened: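 Pre-incubated 10 min at 37 °C, then started with RCC1-6 (10 µL of 50 µM stock in 100 µL). Line 11 screened at 30 µM; line 12 used 0–100 µM three-fold series, four-parameter fit. Triplicate.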
# [2] = biological target: T2, N-terminal Xaa-Pro-Lys N-methyltransferase 1 (Homo sapiens) (UniProt Q9BV86); experiment: Substrate activity at recombinant human full-length His6-tagged NTMT1 (1 to 222 residues) expressed in Escherichia coli BL21-CodonPlus(DE3)-RIL competent cells by MALDI-MS analysis
# T2 sequence (whole entry): T1 sequence (Q9BV86 whole entry)
# [3] = biological target: T2, N-terminal Xaa-Pro-Lys N-methyltransferase 1 (Homo sapiens); experiment: Inhibition of NTMT1 in human HCT116 cells assessed as decrease in me3-SPK level at 100 uM incubated for 72 hrs by Western blot analysis; assay type: cell-based
# Procedure, shortened: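 HCT116 cells seeded at 20,000 cells/well and treated 3 days with compound or PBS. Lysed in RIPA for 30 min on ice; equal protein (BCA) run on 12.5% SDS-PAGE and transferred to PVDF. Blotted with anti-me3-SPK (1:5000) overnight at 4 °C, with Lamin B1, SET and RCC1 antibodies, then HRP anti-rabbit.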
# [4] = biological target: N-terminal Xaa-Pro-Lys N-methyltransferase 2 (Homo sapiens, UniProt Q5VVY1); experiment: Binding affinity to recombinant human full-length His6-tagged NTMT2 by ITC assay
# Procedure, shortened: (§2)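 ITC at 25 °C. Purified protein (NTMT1 for line 1, NTMT2 for line 2) in 20 mM Tris-HCl pH 7.5, 150 mM NaCl, 0.5 mM TCEP at 30–50 µM final. Compound at 0.5–1 mM in the same buffer, titrated in as 26 injections of 10 µl, 180 s apart, reference power 15 µcal/sec.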
# [5] = biological target: T1, N-terminal Xaa-Pro-Lys N-methyltransferase 1; experiment: Binding affinity to recombinant human full-length His6-tagged NTMT1 (1 to 222 residues) by ITC assay; procedure, shortened: as §2
# [6] = Drug penetration in human HCT116 cells at 1 uM by MALDI-MS analysis; assay type: ADME, cell-based; details: hct-116, 1 µM
# Procedure, shortened: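 HCT116 cells in McCoy's 5A with 10% FBS and 1% antibiotic-antimycotic, seeded at 0.1 × 10^6 cells/mL in 24-well plates and incubated overnight at 37 °C, 5% CO2. Compound added and incubation continued for the specified time; TAT peptide run as control. Cells washed three times with PBS, freeze-lysed twice in liquid nitrogen, and lysate analysed by MALDI (DHB matrix) for intracellular compound.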
# [7] = biological target: T2, N-terminal Xaa-Pro-Lys N-methyltransferase 1 (Homo sapiens); experiment: as §1, with “cells at 30 uM” for “cells”, “assay relative to control” for “assay”; details: time 25.0 min
# Procedure, shortened: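 Pre-incubated 10 min at 37 °C, then started with RCC1-6 (10 µL of 50 µM stock in 100 µL). Read Ex 370/Em 500 nm for 15 min at 37 °C. Line 11 screened at 30 µM; line 12 used 0–100 µM three-fold series, four-parameter fit. Triplicate.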
# Chain of N-terminal Xaa-Pro-Lys N-methyltransferase 2 (Q5VVY1 whole entry): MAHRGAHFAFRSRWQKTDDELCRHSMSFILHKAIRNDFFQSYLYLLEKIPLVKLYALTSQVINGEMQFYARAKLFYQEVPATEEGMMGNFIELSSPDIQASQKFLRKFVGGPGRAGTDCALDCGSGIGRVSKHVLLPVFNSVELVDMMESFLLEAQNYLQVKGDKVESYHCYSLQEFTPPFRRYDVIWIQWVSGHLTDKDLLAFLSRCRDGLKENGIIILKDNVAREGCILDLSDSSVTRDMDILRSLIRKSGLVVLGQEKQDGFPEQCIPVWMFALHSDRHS
IC50 [1],Activity [2],Compound,further results
32.9 µM,inactive,N=C(N)NCCC[C@H](NC(=O)C[C@@H](CCCN)NC(=O)[C@@H]1CCCN1C(=O)Cc1ccc(O)cc1)C(N)=O,–
> 100 µM,inactive,N=C(N)NCCC[C@H](NC(=O)[C@H](CCCCN)NC(=O)c1cccc(NC(=O)Cc2ccc(O)cc2)c1)C(N)=O,–
> 100 µM,inactive,N=C(N)NCCC[C@H](NC(=O)[C@H](CCCCN)NC(=O)[C@@H]1CCCN1CCc1ccc(O)cc1)C(N)=O,–
> 100 µM,inactive,N=C(N)NCCC[C@H](NC(=O)[C@H](CCCCN)NC(=O)c1ccccc1NC(=O)Cc1ccc(O)cc1)C(N)=O,–
> 100 µM,inactive,N=C(N)NCCC[C@H](NC(=O)[C@H](CCCCN)NC(=O)[C@@H]1CCCN1C(=O)c1ccccc1)C(N)=O (Bz-Pro-Lys-Arg-NH2),–
> 100 µM,inactive,COc1ccc(CC(=O)N2CCC[C@H]2C(=O)N[C@@H](CCCCN)C(=O)N[C@@H](CCCNC(=N)N)C(N)=O)cc1,–
> 100 µM,inactive,N=C(N)NCCC[C@H](NC(=O)[C@H](CCCCN)NC(=O)[C@@H]1CCCN1C(=O)C1CCCC1)C(N)=O,–
–,–,N=C(N)NCCC[C@H](NC(=O)[C@H](CCCNC(=N)N)NC(=O)[C@H](CCCNC(=N)N)NC(=O)[C@H](CCCNC(=N)N)NC(=O)[C@H](CCCNC(=N)N)NC(=O)[C@H](CCCNC(=N)N)NC(=O)[C@H](CCCCN)NC(=O)[C@@H]1CCCN1C(=O)Cc1ccc(O)cc1)C(N)=O (X1-PKRRRRRR-NH2),inhibition [3]: Active; Kd [4]: 1 µM; Kd [5]: 0.3 µM; Drug uptake [6]: Active
4.8 µM,inactive,C[C@@H](O)[C@H](NC(=O)[C@H](CCCCN)NC(=O)[C@@H]1CCCN1C(=O)Cc1ccc(O)cc1)C(N)=O,–
6.85 µM,inactive,N=C(N)NCCC[C@H](NC(=O)[C@H](CCCCN)NC(=O)[C@@H]1CCCN1C(=O)Cc1ccccc1)C(N)=O (PhAc-Pro-Lys-Arg-NH2),inhibition [7]: > 50%
4.5 µM,inactive,N=C(N)NCCC[C@H](NC(=O)[C@H](CCCCN)NC(=O)[C@@H]1CCCN1C(=O)CCc1ccc(O)cc1)C(N)=O,–
16 µM,inactive,NCCCC[C@H](NC(=O)[C@@H]1CCCN1C(=O)Cc1ccc(O)cc1)C(N)=O,–
4.8 µM,inactive,C[C@H](NC(=O)[C@H](CCCCN)NC(=O)[C@@H]1CCCN1C(=O)Cc1ccc(O)cc1)C(N)=O,–
4.2 µM,inactive,N=C(N)NCCC[C@@H](NC(=O)[C@H](CCCCN)NC(=O)[C@@H]1CCCN1C(=O)Cc1ccc(O)cc1)C(N)=O,–
> 100 µM,inactive,CC1(C(=O)N[C@@H](CCCCN)C(=O)N[C@@H](CCCNC(=N)N)C(N)=O)CCCN1C(=O)Cc1ccccc1 (stereo partly drawn) (PhAc-[ξαMeP]-Lys-Arg-NH2),–
–,inactive,N=C(N)NCCC[C@H](NC(=O)[C@H](CCCCN)NC(=O)[C@@H]1CCCN1C(=O)Cc1ccc(CO)cc1)C(N)=O,–
> 100 µM,inactive,N=C(N)NCCC[C@H](NC(=O)[C@H](CCCCN)NC(=O)[C@@H]1CCCN1C(=O)c1ccco1)C(N)=O,–
12 µM,inactive,N=C(N)NCCC[C@H](NC(=O)[C@H](CCCCN)NC(=O)[C@@H]1CCCN1C(=O)CCc1ccc(N)cc1)C(N)=O,–
13 µM,inactive,NCCCC[C@H](NC(=O)[C@@H]1CCCN1C(=O)Cc1ccc(O)cc1)C(=O)NCC(N)=O,–
1 µM,inactive,NCCCC[C@H](NC(=O)[C@H](CCCCN)NC(=O)[C@@H]1CCCN1C(=O)Cc1ccc(O)cc1)C(N)=O,–
6.4 µM,inactive,N=C(N)NCC[C@H](CC(N)=O)NC(=O)[C@H](CCCCN)NC(=O)[C@@H]1CCCN1C(=O)Cc1ccc(O)cc1,–
> 100 µM,inactive,N=C(N)NCCC[C@H](NC(=O)[C@H](CCCCN)NC(=O)[C@@H]1CCCN1C(=O)C1CCCCC1)C(N)=O,–
4.3 µM,inactive,N=C(N)NCCC[C@H](NC(=O)[C@H](CCCCN)NC(=O)[C@@H]1CCCN1C(=O)Cc1ccc(N)cc1)C(N)=O,–
–,–,N=C(N)NCCC[C@H](NC(=O)[C@H](CCCNC(=N)N)NC(=O)[C@H](CCCNC(=N)N)NC(=O)[C@H](CCC(N)=O)NC(=O)[C@H](CCCNC(=N)N)NC(=O)[C@H](CCCNC(=N)N)NC(=O)[C@H](CCCCN)NC(=O)[C@H](CCCCN)NC(=O)[C@H](CCCNC(=N)N)NC(=O)CNC(=O)[C@H](CCCNC(=N)N)NC(=O)[C@H](CCCCN)NC(=O)[C@@H]1CCCN1C(=O)Cc1ccc(O)cc1)C(N)=O,Kd [4]: 3.4 µM; Kd [5]: 0.6 µM; Drug uptake [6]: Active
